Results pooled from the literature.
Lines come from different studies, so protocols differ.
Target: Casein kinase I isoform epsilon (CSNK1E, Homo sapiens, UniProt P49674)

SMILES | assay | setting | remaining binding
Cc1cnc(Nc2ccc(C(=O)N3CCC(N4CCCC4)CC3)cc2)nc1-c1cc2ccccc2s1 | binding, competition with immobilised ligand | 1 µM | 100%
C[C@H]1CCN(c2nccc(-c3cnn4ncccc34)n2)C1 | binding | 1 µM | 49%
CCN1CCN(Cc2ccc(C(=O)Nc3ccc(C)c(Oc4ccc5c(c4)CC(=O)N5)c3)cc2C(F)(F)F)CC1 | binding, competition with immobilised ligand | 1 µM | 100%
Cc1nc(N2CC[C@@H](O)C2)ncc1-c1cc(C(F)(F)F)cc2[nH]ncc12 | binding, competition with immobilised ligand | 1 µM | 79%
COc1ccnn2ncc(-c3ccnc(N(C)C)n3)c12 | binding | 1 µM | 75%
CNC(=O)[C@@H]1CC[C@@H](n2c(-c3ccc4cnccc4c3)nc3ccc(C(=O)NCc4cccc(C(N)=O)c4)cc32)C1 | binding, competition with immobilised ligand | 1 µM | 100%
O=C(Nc1c[nH]nc1C(=O)NC1CCNCC1)c1cc(F)cc(F)c1 | binding, competition with immobilised ligand | 1 µM | 73%
C[C@@H]1CN(c2cc(-c3n[nH]c4ccc(OC5(C)CC5)cc34)ncn2)C[C@H](C)O1 | cell-free assay, competition with immobilised ligand | 0.1 µM | 100%
O=C(c1ccc(Nc2nccc(-c3cc4ccccc4s3)n2)cc1)N1CCC(N2CCCC2)CC1 | binding, competition with immobilised ligand | 1 µM | 100%
C=CC(=O)N1CCC(C(=O)NCC(=O)N2CCN(c3nc(-c4cnc(N)nc4C(F)F)nc(N4CCOCC4)n3)CC2)CC1 | binding, competition with immobilised ligand | 1 µM | 87%
O=C(c1ccc(Nc2ncc(Cl)c(-c3ccc(Cl)s3)n2)cc1)N1CCC(N2CCCC2)CC1 | binding, competition with immobilised ligand | 1 µM | 100%
Cc1cnn2ncc(-c3ccnc(N(C)C)n3)c2c1 | binding | 1 µM | 60%
Nc1ncc2c(n1)-c1c([nH]c3ccc(C#CC4CC4)cc13)CCCC2 | binding, competition with immobilised ligand | 1 µM | 100%
CN(C)c1ncc(F)c(-c2cnn3ncccc23)n1 | binding | 1 µM | 100%
O=C1NC(c2ccccn2)Sc2ccccc21 (stereo not shown) | cell-free assay, competition with immobilised ligand | 1 µM | 98%
CC1CCCN1c1nccc(-c2cnn3ncccc23)n1 (stereo not shown) | binding | 1 µM | 100%
CNCc1ccccc1-c1csc([C@@H](C)Nc2nc(C)nc3cc(OC)c(OC)cc23)c1 | cell-free assay, competition with immobilised ligand | 1 µM | 99%
N[C@H]1CCN(c2nccc(-c3cnn4ncccc34)n2)C1 | binding | 1 µM | 47%
O=C(NCc1ncc(C(F)(F)F)cc1Cl)c1ccc2c(c1)C1(CCS(=O)(=O)CC1)[C@H](C1CC1)N2S(=O)(=O)c1ccc(F)cc1 | cell-free assay, competition with immobilised ligand | 1 µM | 100%
COc1cnc(Nc2cccc(S(N)(=O)=O)c2)nc1N1CCN(c2ccccc2)C(=O)C1 | binding, competition with immobilised ligand | 1 µM | 100%
Cc1c(NC(=O)c2cc(C(N)=O)nc3cc(F)ccc23)c(C(F)(F)F)nn1Cc1ccc(C(C)(C)C)cc1 | cell-free assay, competition with immobilised ligand | 1 µM | 91%
CN(CCCC(F)(F)F)c1nccc(-c2cnn3ncccc23)n1 | binding | 1 µM | 100%
